Screening data from PubChem BioAssay.
Compounds with a hit are over-represented: about 2.3% of the library has one in this group of screens.
TAAR1 antag: antagonists of human TAAR1 | Q96RJ0 | CHO RD-HGA16 TAAR1, Fluo-8 calcium fluorescence, antagonist | inhibition, % at 3 µM | 360,000 compounds, 1.5% hits | AID 624466;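 active means inhibition above a per-plate cutoff, the mean inhibition of test compounds on that plate plus 3 SD, cut at about 49% in these data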;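 further: 0% = DMSO plus EC80 beta-PEA response and 100% = DMSO alone without agonist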
Target sequence (Q96RJ0 whole entry, looked up): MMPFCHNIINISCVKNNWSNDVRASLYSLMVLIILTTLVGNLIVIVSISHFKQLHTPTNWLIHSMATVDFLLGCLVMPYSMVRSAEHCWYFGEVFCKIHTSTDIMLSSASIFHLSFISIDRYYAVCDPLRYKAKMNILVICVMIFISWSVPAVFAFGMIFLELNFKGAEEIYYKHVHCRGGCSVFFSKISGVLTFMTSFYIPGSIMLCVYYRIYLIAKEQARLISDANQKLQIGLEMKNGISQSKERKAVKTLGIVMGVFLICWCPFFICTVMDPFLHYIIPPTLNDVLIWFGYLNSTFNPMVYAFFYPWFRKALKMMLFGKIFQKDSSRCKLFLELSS
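Assay system: RD-HGA16 CHO cells with stable hTAAR1 and Gα16 / Reagent: EC80 β-phenethylamine stimulus / Doses: 3 µM, single point / Timing: dye loading 75 min at 37 °C, then 30 min room temperature / Measured by: Fluo-8 intracellular calcium dye fluorescence, real-time kinetic reads / Controls: vehicle wells and EC80 agonist wells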
OXTR potentiator: potentiators of human oxytocin receptor; P30559; CHO-OTR cells, Fluo-8 calcium fluorescence, potentiator mode; 0% = oxytocin EC15, 100% = EC100; activation, % at 3 µM; 320,000 compounds, 0.061% hits; AID 2445;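 active means activation above that plate's cutoff, the mean activation of tested compounds plus 3 SD, cut at about 6.6% in these data, passing the limit was not always enough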;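 further: 100% uses oxytocin at 75 nM as the full agonist control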
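Material: human OTR in CHO cells. Compound: 3.0 µM, one dose. Timing: compound 6 min at room temperature before oxytocin, 100 s read. Evaluation: % activation of max/min ratio relative to oxytocin controls. Replication: single well per compound, singlicate. Signal: Fluo-8 calcium dye fluorescence.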
TAAR1 ag: human TAAR1 agonism; Q96RJ0; CHO RD-HGA16 TAAR1, Fluo-8 calcium fluorescence; vehicle wells 0%, saturating PEA agonist 100%; activation, % at 3 µM; 360,000 compounds, 0.99% hits; AID 624467;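 active means activation above the mean activation of all test compounds in the run plus 3 SD, cut at about 38% in these data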
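System: CHO-derived RD-HGA16 cells with stable Gα16 and human TAAR1. Times: 17-24 h plating, Fluo-8 75 min 37 °C, 30 min RT. Measured by: calcium-sensitive Fluo-8 signal, excitation 470-495, emission 515-575 nm. Read-out basis: % activation relative to PEA EC100 response. Control set: DMSO and PEA EC100. Repeats: no replicates (n 1).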
V1aR counter: V1a receptor agonism, counter-screen for OXTR agonists | CHO-V1R cells, Fluo-8 calcium fluorescence, agonist mode; 0% DMSO, 100% 3 nM vasopressin | activation, % at 3 µM | 320,000 compounds, 0.25% hits;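 active means activation above the mean activation of all tested compounds plus 3 SD, per screening run, cut at about 20% in these data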;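 further: signal is peak over basal fluorescence ratio across a 100 second FLIPR read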
Target sequence (P37288 whole entry, looked up): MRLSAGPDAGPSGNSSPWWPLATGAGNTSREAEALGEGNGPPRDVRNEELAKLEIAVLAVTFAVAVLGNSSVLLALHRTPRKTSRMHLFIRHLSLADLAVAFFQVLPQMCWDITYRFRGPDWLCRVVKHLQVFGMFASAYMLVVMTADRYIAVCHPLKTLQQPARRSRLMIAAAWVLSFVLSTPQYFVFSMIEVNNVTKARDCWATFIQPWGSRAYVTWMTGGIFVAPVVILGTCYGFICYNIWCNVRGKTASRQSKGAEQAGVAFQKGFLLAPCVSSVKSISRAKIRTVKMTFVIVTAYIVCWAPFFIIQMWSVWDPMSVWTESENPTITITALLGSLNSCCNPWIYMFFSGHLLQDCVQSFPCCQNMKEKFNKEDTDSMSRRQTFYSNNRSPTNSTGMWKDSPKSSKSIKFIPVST
OXTR ag: human OXTR agonism; 320,000 compounds, 0.32% hits; activation, % at 3 µM; P30559; CHO-OTR cells, Fluo-8 calcium fluorescence; normalized: DMSO 0%, oxytocin 100%;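 active means activation above the mean of all tested compounds plus 3 SD, cutoff set per screening run, cut at about 20% in these data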;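 further: peak over basal fluorescence ratio from a 100 s FLIPR kinetic read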
TAAR1 ag conf: human TAAR1 agonism, confirmed. shares compounds with TAAR1 ag. CHO RD-HGA16 TAAR1, Fluo-8 calcium fluorescence; scaled: DMSO 0%, maximal phenethylamine 100%. activation, % at 3 µM. 2,400 compounds, 82% hits;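 active means activation above a cutoff set at the run's mean compound activation plus 3 SD, cut at about 39% in these data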
Ga16 nonsel ag: nonselective agonism, TAAR1 counter-screen; shares compounds with TAAR1 ag; CHO-Ga16 parental, Fluo-8 calcium fluorescence; normalized to maximal ATP response, DMSO zero; activation, % at 3 µM; 2,400 compounds, 50% hits;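 active means activation above the run cutoff, the mean activation over all tested wells plus 3 SD, cut at about 12% in these data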;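 further: 0% = DMSO wells and 100% = maximal ATP response on the peak over basal ratio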
TAAR1 desensitize: counter-screen for human TAAR1 agonists: agonists that desensitize TAAR1. inhibition, % at 3 µM. shares compounds with TAAR1 ag. 2,400 compounds, 46% hits. CHO RD-HGA16 hTAAR1, Fluo-8 calcium, beta-PEA response inhibition;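 active means inhibition above the run cutoff, the mean inhibition of all test compounds plus 3 SD, cut at about 49% in these data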;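 further: beta-PEA stimulus applied at its EC80; loss of beta-PEA calcium signal after compound pretreatment read as receptor desensitization; 0% = DMSO with beta-PEA at EC80 and 100% = DMSO alone without agonist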
Ga16 nonsel ant: nonselective Ga16 antagonism, counter-screen | shares compounds with TAAR1 ag | CHO-Ga16 ATP-induced calcium, Fluo-8 fluorescence | inhibition, % at 3 µM | 2,400 compounds, 39% hits;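 active means inhibition above the plate's mean compound inhibition plus 3 SD, computed per plate, cut at about 22% in these data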;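 further: 0% = EC80 ATP with DMSO and 100% = DMSO wells without ATP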
Numbers without * were called inactive; · = not tested or not shown; ! = not confirmed by another sample.

SMILES | TAAR1 antag | OXTR potentiator | TAAR1 ag | V1aR counter | OXTR ag | TAAR1 ag conf | Ga16 nonsel ag | TAAR1 desensitize | Ga16 nonsel ant
COc1ccc(N2CCN(C(=O)Cn3cncn3)CC2)cc1 | -22 | -11 | 1 | 0 | 0 | · | · | · | ·
C#CCNC(=O)c1ccc(OCc2ccccc2)cc1Cl | -29 | 3 | 3 | 0 | 0 | · | · | · | ·
O=c1c2cc(F)ccc2sn1-c1ccc(F)cc1 | · | -10 | · | 14 | 18 | · | · | · | ·
O=[N+]([O-])c1cc(/C=N/n2c(-c3ccncc3)n[nH]c2=S)ccc1Cl | -12 | -13 | 52* | 0 | 0 | 98* | 19* | 29 | -7
CCOC(=O)C(NCCc1ccccc1)(NC(C)=O)C(F)(F)F (stereo not given) | · | -7 | · | 1 | 0 | · | 1 | · | 3
NC(Cc1ccc(Cl)cc1)c1csc(NC(=O)NCCc2ccccc2)n1 (stereo not given) | 68* | · | 75* | · | · | 60* | 30* | 63* | 51*
C=CCn1cc(CN2CCC(C(=O)Nc3cccc(-c4cccc(F)c4)c3)CC2)c(C)n1 | -27 | -9 | 9 | 5 | 2 | · | · | · | ·
Nc1nc(-c2ccccc2)cn1/N=C/c1ccccc1 | 30 | 1 | 61* | 1 | 0 | 93* | 5 | 70* | 10
O=C(Nc1ccc2oc(-c3ccncc3)nc2c1)c1ccccc1F | 13 | -5 | 50* | 3 | 2 | 5 | 20* | -1 | 14
COc1cnc(-c2ccccc2)nc1Oc1ccc(Cl)cc1C | -2 | 0 | 4 | 0 | -1 | · | · | · | ·
c1ccc(CCNc2ncnc3nc[nH]c23)cc1 | 33 | -14 | 71* | 5 | 6 | 89* | 9 | 82* | 18
c1ccc(CCNCc2cccs2)nc1 | -19 | · | 52* | · | · | 66* | 0 | 28 | 8
O=C(Nc1cccc(C(=O)Nc2ccc(Cl)cn2)c1)c1ccccc1 | 86* | -5 | 87* | 1 | -1 | 3 | 7 | 26 | 17
CCN(CC)CCCNC(=O)c1cc(-c2ccccc2)c(N2CCCCC2)s1 | 8 | -3 | 53* | 1 | 5 | 55* | 34* | 40 | 18
COCCNc1nc(NC(C)C)nc2ccsc12 | -13 | · | 16 | · | · | · | · | · | ·
CC1CCCCN1S(=O)(=O)c1ccc(C(=O)N(CCCN(C)C)c2nc3ccc(Br)cc3s2)cc1 (stereo not given) | 46 | -8 | 51* | 10 | 17 | 69* | 52* | 57* | 56*
CCCOc1ccc(C(=O)NNC(=S)NC(=O)c2ccccc2[N+](=O)[O-])cc1 | 26 | -4 | 79* | 5 | 2 | 28 | 28* | 16 | 27*
Cc1onc(-c2ccccc2)c1C(=O)NNC(=S)NC(=O)/C=C/c1cccs1 | 69* | -11 | 115* | 24* | 29* | 107* | 94* | 79* | 62*
CN1C(=O)[C@@]2(O[C@H]3c4ccccc4C=CN3C3=C2C(=O)CCC3)c2ccccc21 | -10 | · | 2 | · | · | · | · | · | ·
CCN(CC)CCNC(=O)c1ccc(Cl)c(S(=O)(=O)Nc2ccc(Cl)cc2)c1 | 39 | -14 | 70*! | 1 | 1 | 4 | 1 | 9 | 4
COc1ccc(-c2cc(C3CCN(Cc4ccc([N+](=O)[O-])cc4)CC3)[nH]n2)cc1 | -6 | -4 | 48* | 6 | 7 | 40* | 18* | 3 | 15
Cc1ccccc1Oc1ccc(Oc2ccccc2C)nn1 | 28 | -6 | 60* | -1 | -1 | -2 | 0 | -10 | -2
O=C(CSc1nccc(=O)[nH]1)N1CCc2ccccc2C1 | · | 0 | · | 3 | 1 | · | 1 | · | 6
NC(=Nc1ccccc1)Nc1ccccc1 | 79* | -25 | 87* | 10 | 11 | 118* | 83* | 94* | 67*
Cn1nc(CC(=O)NC2CCCCCCCCCCC2)c2ccccc2c1=O | -3 | -2 | 3 | 1 | 0 | · | · | · | ·
SMILES | TAAR1 antag | OXTR potentiator | TAAR1 ag | V1aR counter | OXTR ag | TAAR1 ag conf | Ga16 nonsel ag | TAAR1 desensitize | Ga16 nonsel ant
CC1CCCN(C(=S)SCC(=O)c2cc(Br)cc(Br)c2O)C1 (stereo not given) | -19 | 3 | 74* | 2 | 2 | 82* | 8 | 70* | 19
O=C(CN1CCN(Cc2ccc(F)cc2)C1=O)NC1CCCC1 | 0 | -3 | 2 | 1 | -1 | · | · | · | ·
Cc1cccc(C)c1NC(=O)CSc1nc(N2CCOCC2)nc(N2CCOCC2)n1 | 3 | -3 | 0 | 0 | 0 | · | · | · | ·
Clc1cccc(N=NN2CCOCC2)c1Cl | 7 | -7 | 16 | 1 | -2 | · | · | · | ·
O=C(Nc1ccc2c(c1)OCO2)c1cc(C2CCCCN2S(=O)(=O)c2cccs2)on1 (stereo not given) | 7 | · | 1 | · | · | · | · | · | ·
CCOc1ccc(/C=C/C(O)=C2/C(=O)N(C)C3(C)CC2c2ccccc2O3)cc1OC (stereo not given) | 15 | 1 | 2 | -1 | -1 | · | · | · | ·
CC(=NNC(=O)c1ccncc1)c1ccc2ccccc2c1O | 76* | · | 167* | · | · | 72* | 153* | 54* | 78*
O=C(NCCc1ccccc1)c1c[nH]c2ccccc2c1=O | -15 | · | 17 | · | · | · | · | · | ·
Cc1cc(-c2n[nH]c(=S)n2/N=C/c2ccc(Cl)c([N+](=O)[O-])c2)n[nH]1 | -22 | -5 | 4 | 0 | 0 | · | · | · | ·
CC(C)(C)c1ccc(C(=O)NC(=S)NNC(=O)c2cccs2)cc1 | 105* | -11 | 174* | 93* | 101* | 159* | 129* | 107* | 102*
Nc1c(C(=O)c2ccccc2)oc2ccc([N+](=O)[O-])cc12 | -22 | -3 | 1 | -1 | 0 | · | · | · | ·
CC(C)CCC(C(=O)O)C(C)CC(=O)NNC(=O)c1ccco1 (stereo not given) | -7 | -2 | 3 | 1 | 2 | · | · | · | ·
CNCCc1ccccn1 | 58* | 0 | 81* | 1 | 0 | 92* | 0 | 82* | 4
